Experimental data: the EternaBench riboswitch data

Test system: MS2 coat protein
Assay: apparent Kd, MS2 coat protein; higher = weaker binding; RNA-MaP array; FMN 200 µM where present
Summary of the method: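 In 100 mM Tris-HCl pH 7.5, 80 mM KCl, 4 mM MgCl2, BSA, DTT, yeast tRNA and Tween-20, SNAP-549-labelled MS2 coat protein was titrated from 0.7 or 1.5 nM, doubling to 3 µM, over designs transcribed by stalled E. coli RNA polymerase on Illumina sequencing-chip clusters. This was done first without ligand, then with ligand held constant. After green signal was normalised to red-channel RNA signal and control-cluster median Fmax, the apparent Kd was taken as the median of filtered per-cluster binding-curve fits.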

[1] = designed as: ON switch for flavin mononucleotide, no ligand
[2] = ligand present: flavin mononucleotide, designed as: ON switch for flavin mononucleotide
[3] = designed as: OFF switch for flavin mononucleotide, no ligand
[4] = ligand present: flavin mononucleotide, designed as: OFF switch for flavin mononucleotide

| Sequence | apparent Kd [1] [nM] | apparent Kd [2] [nM] | apparent Kd [3] [nM] | apparent Kd [4] [nM] |
| --- | --- | --- | --- | --- |
| GUGAGAAUAGGAGGAUAUAUACAACAUGAGGAUCACCCAUGUACCCGUGUAGUAGAAGGUUUGUUUAUAUAUAAUAUUAUAUUU | 20.2 | 18.7 |  |  |
| GUGAGUGGUCAGGAUAUGCUGUACAAAAGUACAGCAGAAGGGACUACAUGAGGAUCACCCAUGUUUACUUCAUG |  |  | 268 | 311 |
| GUGCAAUGAGGAUAUACGUUGGUGAACAUCUGUGUGCUCCUACAUGAGGAUCACCCAUGUAGAAGGCAUGUCAC |  |  | 11.4 | 17.1 |
| GUGCCUAUCUGAGGAUAUCAACGCACUUGAGCGUGAGAAGGCAGAGGUACAUGAGGAUCACCCAUGUCCUCCAUAAAAUAAAAG |  |  | 6.65 | 14.1 |
| GUGCCUUGGGAGAAGGCAGCAUGCAAAGCAUUCUGAGGAUAUUCAUACCGGAAACGGACAUGAGGAUCACCCAUGUGGCACAAA | 1470 | 72.1 |  |  |
| GUGCUAUGAGGAUAUACGUUGGUGGGCAUCUGUGUGCUCCUACAUGAGGAUCACCCAUGUAGAAGGCAUGUCAC |  |  | 12.4 | 21.9 |
| GUGCUCGUGUGAGGAUAUGCUGCCGGGUCGGCUGCAGAAGGUACUAUUAUACAUGAGGAUCACCCAUGUCGCUUUUCUCCGGUG | 45.6 | 44.9 |  |  |
| GUGCUUAACUAGAAGGCCGUAUGCAAAGCAUACGGAGGAUAUGGGUUCCGGAAACGGACAUGAGGAUCACCCAUGUGGCACAAA | 111 | 12.7 |  |  |
| GUGGACUACGUAGGAUAUGUAGGAUAUUCCUACAUGAGGAUCACCCAUGUUAGCAUGGAAGAAGGACAGAAGGACGUGGUCCAG | 1130 | 16 |  |  |
| GUGGUCUGACAUGAGGAUCACCCAUGUGGAAUAAAUACGGGUUAGGAUAUCUUGAGGAUCACCCAAGAGAAGGGAUCGAUUGUU | 52.8 | 45 |  |  |
| GUGGUGAAUUAAGGAUAUCGAGUCUAGAUGUUAAACAUGAGGAUCACCCAUGUGGGUUGCGGUGUCGAGAAGGUAAUUUACGGG | 64.3 | 33.9 |  |  |
| GUGGUUGUCGUAGGAUAUGUAGGAUAUUCCUACAUGAGGAUCACCCAUGUUCGCAUGGAAGAAGGACGGAAGGACGAUGACCAA | 306 | 125 |  |  |
| GUGUACAGAGGAUAUACAUAAGCUAGGAAACUAGCAACUUCACAUGAGGAUCACCCAUGUAGAAGGCUGUACAC |  |  | 13.9 | 17.8 |
| GUGUACAGAGGAUAUACUGGAGCUAGGAAACUAGCAACUUCACAUGAGGAUCACCCAUGUAGAAGGCUGUACAC |  |  | 17.1 | 65.7 |
| GUGUACAGAGGAUAUAUAUGAGCUAGGAAACUAGCAAACUCACAUGAGGAUCACCCAUGUAGAAGGCUGUACAC |  |  | 29.4 | 156 |
| GUGUACAUAUCAGGAUAUCUAUUUCCUACAUGAGGAUCACCCAUGUAGAUGAUCACCCAUGUAAAGGAGAAGGGAUAUGUAUAC | 384 | 222 |  |  |
| GUGUACGGAGGAUAUAUGUGGGCAGCAUACGCUGCAGCUUCACAUGAGGAUCACCCAUGUAGAAGGCUGUGCAC |  |  | 23.2 | 131 |
| GUGUAGGCAGGAUAUACAUGAGGAUCACCCAUGUGAAUAAGAUAGAAUAAGAUAAAGUGUAGAAGGGUUAGUGU |  |  | 40.7 | 32.4 |
| GUGUAGGUAGGAUAUACAUGAGGAUCACCCAUGUGAAUAAGAUAGAAUAAGAUAAAGUGUAGAAGGGCUAGUGU |  |  | 39.6 | 31.9 |
| GUGUGCAGAGGAUAUACAGAGGAAAAGAAAAGAGAAGGGAGACAUGAGGAUCACCCAUGUAGAAGGCUGAGUGU |  |  | 64.4 | 91.8 |
| GUGUUGUCAGGAUAUCUUACAUAACUAUCGUUGUUACCAUUGGAGAAGGGACAUGAGGAUCACCCAUGUUAUCC |  |  | 22.3 | 23.7 |

| Sequence | apparent Kd [1] [nM] | apparent Kd [2] [nM] | apparent Kd [3] [nM] | apparent Kd [4] [nM] |
| --- | --- | --- | --- | --- |
| GUUAAACAUGAGGAUCACCCAUGUAAGGAUAUGCUGCGGUCGCGCUGACGUGACUGCAGCAGAAGGUACAAAUG |  |  | 105 | 66.9 |
| GUUAAACAUGAGGAUCACCCAUGUCAAUGUAGUCGAGGAUAUGGGCAGCUGUGAGGCGUACUAGAAGGCGAAAAGG | 270 | 57.5 |  |  |
| GUUAAUUAGUGAGGAUAUACAGUAUUUAAUACUGUAGAAGGCACAAUCCUCAAGACAUGAGGAUCACCCAUGUGAUAAUAAGAU |  |  | 54.4 | 203 |
| GUUACAUGAGGAUCACCCAUGUAUGUGUGGGAGUAAGUGUCUUAGGAUAUCUAUUAUUUAAAUUAAGAGAAGGAAGAUUGUUGU | 123 | 137 |  |  |
| GUUAUAAAGGUAGGAUAUAGUAUUAUAAUUAAAUUAGAAGGAUCUCACAUGAGGAUCACCCAUGUAAGAGGAUCACCCAUGUAU |  |  | 11.4 | 8.66 |
| GUUAUUGACAAGAAGGCAAACAUGAGGAUCACCCAUGUUCUACAUGGAUAUUGAGGAUAUUGCCAAUACAUGAGGAUCACCCAG |  |  | 63 | 68.8 |
| GUUAUUUAUGUAGGAUAUGCGAGGCGAGCCUAAGCAGAAGGACAUGAGGAUCACCCAUGUAUUGCGGUCUGCGUUCAGAUCGCU |  |  | 32.4 | 150 |
| GUUCUCGGAGGAUAUACACAGUGAGAACCCGCGCAAGCGGGACAUGAGGAUCACCCAUGUAGAAGGUCGAGCAA |  |  | 70.2 | 170 |
| GUUGAUGGAGGAUAUACUGCAGUGAUUGGCAAGAAUCCAGCACAUGAGGAUCACCCAUGUAGAAGGCCAUAACA |  |  | 25.8 | 63.5 |
| GUUGGGUGUCAUGUCGCACAUGAGGAUCACCCAUGUAGGAGGUAGGAUAUCCACGAGAAACAAGAGGAGAAGGGCCAUUAGCGU |  |  | 23.5 | 29.2 |
| GUUGGUUAUGUAGGAUAUGCGAGGCGAGCCUAAGCAGAAGGACAUGAGGAUCACCCAUGUAUUGCGGUCUGCGUUCAGAUCGCU |  |  | 36.2 | 156 |
| GUUGUACGAGGAUAUACAUGAGGAUCACCCAUGUGUGUUGUGGGCGACGUACGUUUAUGUAGAAGGCGUGCGGC |  |  | 63.6 | 115 |
| GUUGUGUAUGUAGGAUAUGCGAAGCAAAGCUUCGCAGAAGGACAUGAGGAUCACCCAUGUAUUGCAGCCUGCAAUCAGGCUGCU |  |  | 41.6 | 175 |
| GUUGUGUGAGGAUAUGCCUGGCCGUGUGGCCGGUUUGGGUGGCAGAAGGUACAUGAGGAUCACCCAUGUACGGG |  |  | 105 | 107 |
| GUUUACGCAUGAGGAUAUGCUCGCAUUUCAAGAGCAGAAGGUAUGUCUUUAGACAUGAGGAUCACCCAUGUAUUUAUCAUUGAA | 166 | 28.4 |  |  |
| GUUUCACAUGAGGAUCACCCAUGUGAGGAUAUGGACUUAUUGGCAAUAGUCGAUGGGUUCAGAAGGCGCGUGAU |  |  | 67.9 | 71.2 |
| GUUUUGGGAGGAUAUAUGUGGAUUAUUUUUGUAUGUUGUUUACAUGAGGAUCACCCAUGUAGAAGGUCUAGAGC |  |  | 102 | 211 |
| GUUUUUUUUAGUUCAUACUAUUUGAUAGAAGGUGAAAUAUAGACAUGAGGAUCACCCAUGUAAUUCAAGGAUAUGUAGUUACUC | 40.6 | 32.7 |  |  |
| UAAAAACAUGAGGAUCACCCAUGUGAGGAUAUCGAAAAAAAAAAAUUAAAAAAGGAAGCGAGAAGGUACGGGAU |  |  | 53.1 | 49.6 |
| UAAAAGAAAGUAAGGAUAUCUAAAUUGGAAAAGAGAGAGAAGGUACAUGAGGAUCACCCAUGUAGGGUAUCCGG |  |  | 52.1 | 72.8 |
| UAAAAGACUAGCAACUAACUCCACAUGAGGAUCACCCAUGUCUAGGAUAUGAGCAGCAAAGCUGCUUAGAAGGAGACGCUAGUC |  |  | 6.48 | 6.1 |
